# Screening data from PubChem.
# SKN-1 block = suppressors of acrylamide-induced Pgst-4::GFP reporter in worms, primary screen, SKN-1 inhibitor project, whole organism, uHTS, GFP/RFP fluorescence ratio, strain VP596; C. elegans VP596 Pgst-4::GFP/RFP ratio, 24 h; inhibition, % at 21.8 µM; hit rate 0.49% among 360,000;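 active = interference check ratio from 0.5 to 1.5 plus GFP to RFP signal ratio inhibition reaching or exceeding a fixed threshold, cut at about 30% in these data, passing the limit was not always enough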
# ADAM17 inh = ADAM17 inhibitors, primary screen, biochemical, QFRET; inhibition, % at 6.95 µM; AID 720648, 2013; Disintegrin and metalloproteinase domain-containing protein 17 (Homo sapiens), P78536; recombinant ADAM17, EDANS/DABCYL FRET peptide cleavage; hit rate 0.83% among 370,000;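 active = inhibition above the mean of compounds lying between control limits plus 3 SD, set per campaign, cut at about 8.5% in these data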;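 note: 0% = DMSO-only wells as the low control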
# ADAM10 inh = human ADAM10 inhibitors, primary screen, biochemical, QFRET, HTS. recombinant ADAM10, EDANS/DABCYL FRET peptide cleavage, 3 h. hit rate 0.62% among 370,000. Disintegrin and metalloproteinase domain-containing protein 10 (Homo sapiens), O14672. inhibition, % at 7 µM;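 active = inhibition above a per-campaign cutoff equal to the mean of compounds falling between control-based bounds plus 3 SD, cut at about 20% in these data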;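 note: 0% = DMSO wells while the 100% control is not disclosed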
# Target sequence (O14672 214-748 limits assumed): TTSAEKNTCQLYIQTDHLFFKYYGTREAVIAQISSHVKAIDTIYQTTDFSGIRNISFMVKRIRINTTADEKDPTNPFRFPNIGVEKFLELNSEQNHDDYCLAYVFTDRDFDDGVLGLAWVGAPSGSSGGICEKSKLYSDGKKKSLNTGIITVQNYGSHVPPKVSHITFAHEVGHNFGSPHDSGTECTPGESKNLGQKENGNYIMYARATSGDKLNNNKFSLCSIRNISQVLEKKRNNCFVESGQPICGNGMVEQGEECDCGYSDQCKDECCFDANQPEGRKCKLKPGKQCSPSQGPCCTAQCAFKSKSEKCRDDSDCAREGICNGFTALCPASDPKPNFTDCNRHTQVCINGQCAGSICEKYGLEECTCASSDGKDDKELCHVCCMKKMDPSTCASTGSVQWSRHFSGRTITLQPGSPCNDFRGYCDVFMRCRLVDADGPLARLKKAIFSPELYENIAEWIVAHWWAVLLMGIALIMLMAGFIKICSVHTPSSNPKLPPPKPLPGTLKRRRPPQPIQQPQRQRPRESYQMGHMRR
# MT1-MMP act inh = blockers of MT1-MMP proenzyme processing, primary screen, HT1080 RFP-PRO-GFP cells, GFP/RFP fluorescence; Matrix metalloproteinase-14 (Homo sapiens), P50281; GFP/RFP ratio fluorescence, overnight; percent of plate control window, DMSO zero; GFP/RFP ratio change, % at 20 µM; hit rate 0.061% among 360,000; AID 651647, 2012;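 active = GFP/RFP ratio change of at least 30% with cell ATP level not reduced by more than half and red fluorescence within 50% of control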
#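 Assay system: HT1080 RFP-PRO-GFP cells | Dosing: 20 µM single dose, 1% DMSO | Incubation: Cells overnight before dosing, compound overnight, 37 °C, 5% CO2 | Evaluation: GFP/RFP fluorescence ratio | Control set: DMSO-only wells and HT1080 RFP-L50D-GFP cell wells as references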
# GRIN3A LBD mod = binders of NR3A ligand-binding domain, primary screen, biophysical, differential scanning fluorimetry, uHTS. NR3A LBD differential scanning fluorimetry, Tm shift; 0% = protein alone, 100% = glycine-bound protein. Tm shift relative to glycine control, % at 25 µM. AID 1259313, 2017. hit rate 2.5% among 340,000;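 active = melting temperature shift of at least 10% of the positive control shift, at one fixed dose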
# MPTP inh = mitochondrial permeability transition pore inhibitors, primary screen, biochemical, isolated mouse mitochondria, absorbance | Ca2+ swelling absorbance, 30 min | inhibition, % at 10 µM | hit rate 1.4% among 360,000;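 active = inhibition of 50% or more, scaled per plate between neutral and stimulator controls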;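 note: 0% = DMSO wells given calcium and 100% = 1 mM EGTA wells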
# ADAM10 confirm = human ADAM10 inhibitors, confirmation, biochemical, QFRET, triplicate. shares compounds with ADAM10 inh. ADAM10 QFRET peptide cleavage, EDANS fluorescence. inhibition, % at 6.95 µM. hit rate 1% among 2,100. AID 743208, 2013;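 active = inhibition above about 20% chosen separately for each screening run, limit read from the data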;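 note: 0% = DMSO wells and 100% = marimastat wells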
# ADAM17 counter = ADAM17 inhibitors, counter-screen for ADAM10 exosite inhibitor project, biochemical, QFRET, high throughput | shares compounds with ADAM10 inh | ADAM17 QFRET peptide cleavage, EDANS fluorescence | inhibition, % at 6.95 µM | hit rate 0.5% among 2,100 | AID 743214, 2013;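 active = mean triplicate inhibition above the solvent-only control wells' mean plus 3 SD, cut at about 12% in these data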;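 note: 0% = DMSO wells and 100% = marimastat wells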
# Starred values were filed as active, the others as inactive; x = no result given. An excerpt weighted towards active compounds, which were near 4.7% of everything screened.
SMILES,SKN-1 block,ADAM17 inh,ADAM10 inh,MT1-MMP act inh,GRIN3A LBD mod,MPTP inh,ADAM10 confirm,ADAM17 counter
O=C(NCCCn1ccnc1)c1cn(-c2ccccc2)nc1-c1ccc(F)cc1,-6,-3,-3,2,-1,0,x,x
C[C@@H]1CN([C@@H](C)CO)C(=O)c2ccccc2-c2ccccc2CO[C@@H]1CN(C)Cc1ccc(Cl)c(Cl)c1,x,8,22*,x,x,x,8,3
CC(=O)Nc1ccc(NCC(O)COc2ccccc2)cc1 (configuration not stated),3,-3,-1,2,1,0,x,x
CCNC(=O)C1(C)CCN(C(=O)c2ccc(N(C)C)cc2)C1 (configuration not stated),6,-2,-9,3,x,0,x,x
Cc1cc(=O)[nH]c(SCC(=O)N2CCC(Cc3ccccc3)CC2)n1,5,-5,-4,-7,0,-2,x,x
OC(c1ccc2c(c1)OCO2)c1ncc(-c2cccc(C(F)(F)F)c2)[nH]1 (configuration not stated),-14,6,20*,2,x,2,3,0
CCOC(=O)[C@]12CCC=C1N(Cc1ccc(Cl)cc1Cl)C(=O)[C@H](CC(=O)NCc1ccc(OC)c(OC)c1)C2,6,5,20*,12,x,-1,4,1
COc1ccc(NC(=O)COC(=O)c2cc(S(=O)(=O)N3CCCC3)ccc2O)cc1,12,-11,-44,-1,3,-2,x,x
CCCn1c(=O)[nH]c(=O)c2c1nc(-c1ccccc1OC(F)F)n2CCOC,-4,-1,-3,0,2,-1,x,x
COC(=O)c1ccc2nc(-c3ccco3)c(Cc3ccccc3C(F)(F)F)n2c1,6,-58,-203,-1,x,-2,x,x
Cc1cc(-n2c(C)cc(C(=O)COC(=O)CN=C3NS(=O)(=O)c4ccccc43)c2C)no1,7,-2,-1,-3,2,0,x,x
C=C(C)COc1ccc(-c2[nH]ncc2Oc2ccc(OC)cc2)c(O)c1,7,7,21*,4,9,26,12,4
COc1ccccc1N=C1SC(C(=O)Nc2cccc(Cl)c2Cl)C(N)=C1C(N)=O (configuration not stated),8,-5,1,-5,0,2,x,x
Cc1ccc(NC(=S)NNC(=O)CCn2cc(C)cn2)cc1,16,-2,2,2,1,0,x,x
C[C@H]1CCCCO[C@H](CN(C)C(=O)Nc2ccc(F)cc2)[C@@H](C)CN([C@@H](C)CO)C(=O)c2cc(NC(=O)Nc3ccc4c(c3)OCO4)ccc2O1,15,8,23*,8,x,1,10,3
CN1CCCN(C(=O)CNC(=O)Cc2ccccc2)CC1,-1,-3,11,3,0,-1,x,x
COc1ccc(S(=O)(=O)N2CCOCC2)cc1C(=O)Nc1ccc(N2CCCCCC2)cc1,0,4,20*,0,-1,0,8,4
C/C(CC(=O)Nc1cc(Cl)ccc1Cl)=N\NC(=O)COc1cccc(C)c1,3,2,20*,-2,-1,0,2,0
CC(=O)Nc1ccc(S(=O)(=O)Nc2cccc(-c3csc(C)n3)c2)cc1,-2,-2,0,4,-6,2,x,x
Cc1c(C2(O)CCCCC2)[nH]c2ccc(C(F)(F)F)cc12,14,8,20*,6,4,14,6,2
COc1ccc(N(CC(O)Cn2cnc3ccccc32)S(=O)(=O)c2ccc(C)cc2)cc1 (configuration not stated),-2,8,22*,-3,-3,-1,2,0
CCc1cc2cc(C)cc(C)c2nc1Cl,-5,-6,-10,1,-1,0,x,x
COc1cccc(C(=O)Nc2nnc(CCS(=O)(=O)c3ccc(C)cc3)s2)c1,6,-1,-14,-3,-1,2,x,x
CCCn1c2ccccc2c2nnc(SCC(=O)OCC)nc21,-12,-1,5,2,-3,1,x,x
CCOC(=O)Cc1csc(NC(=O)CSc2ncnc3c2cnn3-c2ccccc2Cl)n1,7,8,26*,1,-2,0,1,2
SMILES,SKN-1 block,ADAM17 inh,ADAM10 inh,MT1-MMP act inh,GRIN3A LBD mod,MPTP inh,ADAM10 confirm,ADAM17 counter
COCCNC(=S)N(CCc1c(C)[nH]c2ccc(Cl)cc12)Cc1cccnc1,0,-2,-4,1,-5,1,x,x
CSc1ccc(Cn2c(C)c(C(=O)NCc3ccc4c(c3)OCCO4)sc2=O)cc1,6,6,20*,1,x,-1,5,1
O=C(N/N=C\c1ccc(Cl)cc1Cl)c1sccc1-n1cccc1,-4,2,20*,-1,-7,-3,7,2
CC(C)CN(C(=O)CSc1nnc(C2CC2)n1-c1ccccc1)C1CCS(=O)(=O)C1 (configuration not stated),-4,-4,-16,0,-2,1,x,x
O=C(CCc1ccc(S(=O)(=O)NC2CCCCC2)cc1)N(Cc1ccccc1)Cc1ccccc1,2,7,21*,-16,0,-5,7,2
CC(=O)Nc1ccc(S(=O)(=O)NCCOc2ccc(Cl)cc2C)cc1,-2,0,3,0,-4,0,x,x
O=[N+]([O-])c1ccc(S(=O)(=O)N2CCN(Cc3c[nH]c4ccccc34)CC2)cc1,-2,-4,1,x,-9,-2,x,x
O=C(NCCc1ccccc1)c1oc2ccccc2c1COc1ccccc1,19,7,20*,-17,-7,11,6,3
COc1cc(/C=C2\SC(=O)N(Cc3ccc(Cl)cc3)C2=O)cc([N+](=O)[O-])c1O,-4,-1,2,19,6,7,x,x
CCOC(=O)Cc1csc(N/N=C/c2ccc(Cl)cc2)n1,-16,4,4,-1,-11,-1,x,x
CSc1ccc(C=NNc2ccc(S(=O)(=O)Nc3ccccc3C(=O)O)cc2[N+](=O)[O-])cc1,12,0,-13,26,9,49,x,x
C[C@@H]1CN([C@@H](C)CO)C(=O)c2cccc(NC(=O)Nc3ccc(F)cc3)c2O[C@@H]1CN(C)Cc1ccc(Oc2ccccc2)cc1,11,4,21*,-5,2,-1,7,2
